An excerpt weighted towards active compounds, which were near 4.7% of everything screened.
RGS4 pot – RGS4 potentiators or activators, primary screen, cell-based, HEK293 M3R inducible RGS4, calcium flux | AID 463111, 2010 | B-score at 10 µM | carbachol calcium flux Fluo4; active compounds read low | actives 0.92% (n = 310,000);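 active means B-score of the integrated calcium signal more than 4 SD below the library mean, with starting fluorescence not abnormally high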;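 further: negative B-score means reduced calcium response which marks RGS4 activation or potentiation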
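System: HEK293 FlpIn-TREx cells, stable M3R, doxycycline-inducible RGS4. Timing: overnight RGS4 induction, 30 min dye load 37 °C, 20 min compound RT. Also added: carbachol, ECmax concentration. Measured by: Fluo4 fluorescence kinetic imaging of calcium. Evaluation: integrated calcium ratio converted to B score.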
MrgX1 antag – antagonists of human MrgX1 receptor, primary screen, HEK293 cells, Fluo-4 calcium flux; actives 1.3% (n = 310,000); B-score at 10 µM; AID 588676, 2011; BAM8-22 antagonism; active compounds read low; Mas-related G-protein coupled receptor member X1 (Homo sapiens), Q96LB2;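 active means calcium-response B-score plate-corrected more than 3 library SD below zero, starting fluorescence within 5 deviations, no agonist response on first addition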;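 further: peak minus trough fluorescence over baseline after final BAM8-22 challenge near maximal dose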
MrgX1 ag – agonists of human MrgX1 receptor, primary screen, HEK293 cells, Fluo-4 calcium flux | Fluo-4 calcium fluorescence, agonist mode; active compounds read high | B-score at 10 µM | Mas-related G-protein coupled receptor member X1 (Homo sapiens), Q96LB2 | actives 0.44% (n = 310,000);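 active means calcium response B-score plate-corrected fluorescence ratio at least 3 library SD, with starting fluorescence B-score inside 5 SD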
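Test system: HEK293 cells stably expressing human MrgX1 receptor; Input: fifteen thousand cells per well; Dosing: compound delivered in addition one of three; Schedule: overnight seeding, then 1 h dark dye loading; Technique: Fluo-4 NW calcium fluorescence; Measure: B-scored fluorescence response ratio; Controls: positive and negative controls per plate.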
Cl transport mod – KCC2 cotransporter modulators, thallium flux, primary screen, cell-based, HEK293 KCC2, FluoZin-2 fluorescence, MLSMR; Solute carrier family 12 member 5 (Homo sapiens), Q9H2X9; KCC2 cells, thallium flux FluoZin-2 fluorescence; B-score of Tl+ flux slope (higher = more flux/activation; lower = inhibition) at 10 µM; actives 2.2% (n = 190,000); AID 1456, 2008;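 active means thallium flux slope and its plate-corrected score both differing from the plate sample mean at a set confidence after two filtering rounds, in either direction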;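 further: slope of fluorescence scaled to starting intensity during 10 to 20 s after thallium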
MrgX1 allo act – positive allosteric modulators of MrgX1, primary screen, HEK293 cells, Fluo-4 calcium flux. AID 588675, 2011. FDSS; active compounds read high. Mas-related G-protein coupled receptor member X1 (Homo sapiens), Q96LB2. actives 0.63% (n = 310,000). B-score at 10 µM;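 active means plate-corrected calcium response at least 3 library SD above typical, normal starting fluorescence, not activating the receptor alone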;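 further: compound read alongside a low EC10 to EC30 dose of BAM8-22 agonist; peak minus trough fluorescence over baseline measured at the second addition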
RGS4 block – RGS4 inhibitors, primary screen, cell-based, HEK293 M3R inducible RGS4, calcium flux. Regulator of G-protein signaling 4 (Homo sapiens), P49798. Fluo-4 calcium flux; active compounds read high; triggered by carbachol at its EC20. B-score at 10 µM. actives 0.45% (n = 310,000). AID 463165, 2010;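 active means B-score, a plate-corrected calcium signal, over three deviations above library mean, with baseline fluorescence within five deviations of library mean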;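 further: RGS4 expression induced by doxycycline in cells with stable M3 receptor; B-score is computed from the integrated fluorescence ratio over baseline after carbachol; higher B-score means a larger calcium signal and so more RGS4 inhibition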
MrgX1 ant reconf – MrgX1 receptor antagonists, duplicate retest, confirmation, HEK293 cells, Fluo-4 calcium flux; BAM8-22 calcium flux; active compounds read low; AID 602420, 2012; remaining BAM8-22 calcium response % of control (active compounds read low), % at 10 µM; shares compounds with MrgX1 antag; actives 19% (n = 2,300);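 active means remaining agonist calcium response no higher than 100% minus 3 SD of agonist-only control wells, with starting fluorescence near control levels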;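 further: agonist BAM8-22 given at a near maximal EC90 to ECmax level; peak minus minimum fluorescence divided by baseline after agonist addition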
HEK293 Ca flux – nonspecific calcium signal in parental HEK293, confirmation, counter-screen for MrgX1 antagonist project, parental HEK293 cells, Fluo-4 calcium flux | AID 624111, 2012 | fluorescence ratio F(max-min)/F0 at 10 µM | Fluo-4 calcium fluorescence, FDSS | shares compounds with MrgX1 antag | actives 2% (n = 4,000);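 active means duplicate-averaged calcium fluorescence ratio at least three times the standard deviation of buffer wells, a nonspecific response in parental cells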
HEK293 Ca counter – calcium response in parental HEK293 cells, primary screen, counter-screen for MrgX1 allosteric activator project, cell-based, Fluo-4 calcium flux, duplicate. Fluo-4 fluorescence ratio; active compounds read high. shares compounds with MrgX1 antag. fluorescence ratio F(max-min)/F0 at 10 µM. actives 0.4% (n = 4,000). AID 624114, 2012;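 active means calcium fluorescence ratio, averaged over duplicates, at least 3 SD of the buffer-well ratio, meaning a nonspecific response in receptor-free cells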;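 further: untransfected parental HEK293 lacking MrgX1 used as counterscreen for MrgX1 allosteric activators; fluorescence change taken during the second addition on a kinetic imager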
HEK293 Ca cntr2 – calcium response in parental HEK293 cells, primary screen, counter-screen for MrgX1 agonist project, cell-based, Fluo-4 calcium flux, duplicate, agonist mode. shares compounds with MrgX1 antag. Fluo-4 calcium fluorescence (FDSS); active compounds read high. fluorescence ratio F(max-min)/F0 at 10 µM. actives 8.7% (n = 4,000);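 active means calcium fluorescence ratio at least three times the spread of buffer wells, meaning a non-specific response in parental cells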
An asterisk follows results filed as active; i = inactive; . = no result given.

SMILES | RGS4 pot | MrgX1 antag | MrgX1 ag | Cl transport mod | MrgX1 allo act | RGS4 block | MrgX1 ant reconf | HEK293 Ca flux | HEK293 Ca counter | HEK293 Ca cntr2
CN=Cc1sc2ccccc2c1O | i | i | i | -1.43 | i | i | . | . | . | .
COc1ccc(OC)c(Nc2nc3nonc3nc2N2CCCC(C)C2)c1 (centres undefined) | i | -5.48* | i | -1.3 | i | i | i | i | i | i
Cc1cccc(-n2ncc3c2CCCC3NC(=O)C2CCOCC2)c1C (centres undefined) | i | -5.23* | i | . | i | i | 74.0%* | i | i | i
CCOC(=O)c1c(NC(=S)Nc2cc([N+](=O)[O-])ccc2OC)sc2c1CCCCC2 | i | i | i | 1.03 | i | i | . | . | . | .
COc1ccc(CCNC(=O)CNCCc2ccc(F)cc2)cc1 | i | i | i | . | i | i | . | . | . | .
CCCN1C(=O)/C(=C/c2ccc(C)s2)SC1=Nc1ccc(OC)cc1 | i | i | i | -0.323 | i | i | . | . | . | .
Cc1ccc(C2C3=C(CCCC3=O)N=C3c4ccccc4C(=O)C32)cc1 (centres undefined) | i | -16.2* | i | -2.02 | i | i | i | i | i | i
CCOC(=O)Cc1csc(NC(=O)Nc2cccc(Cl)c2)n1 | i | -7.4* | i | -0.346 | i | i | i | i | i | i
Nc1c(C(=O)NC2CCCC2)sc2nc(-c3cccs3)ccc12 | i | -4.74* | i | 0.662 | i | i | i | i | i | i
CCN1CCN(/C=N/c2nc3c(s2)CCCC3)CC1 | i | -4.51* | i | . | i | i | i | i | i | i
COc1cccc(NC(=O)CNC(=O)c2ccc(C)cc2)c1 | i | -9.06* | i | -0.0342 | i | i | i | i | i | i
O=C1CCC(C(=O)N2CCc3ccccc3C2)CN1CCCN1CCOCC1 (centres undefined) | i | i | i | . | i | i | . | . | . | .
CCOC(=O)N/C(N)=N/c1nc2ccccc2s1 | i | -7.65* | i | -0.737 | i | i | i | i | i | i
Cn1c(-c2c(N)n(-c3ccccc3)c3nc4ccccc4nc23)nc2ccccc21 | i | i | i | -0.753 | i | i | . | . | . | .
Cc1nc(CNS(=O)(=O)c2ccccc2F)cs1 | i | -4.58* | i | 0.0658 | i | i | i | i | i | i
CC1CCCCC1NC(=O)CN1CCN(Cc2ccccc2Cl)C1=O (centres undefined) | i | -10* | i | -0.236 | i | i | 84.3%* | i | i | i

Source: PubChem
